Like-named read-outs stand apart in the source and are kept apart here.
Legend:
[1] = tested on: human renal Caki-1 cancer cell line; assay: Cell viability; type: cell-based; settings: read-out: IC50 Caki-1; 72 h incubation; dissolved in 1% DMSO, diluted with water
Procedure, shortened: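 Growth inhibition measured by BluePresto assay in human renal Caki-1 cancer cells, run in parallel with human colon HCT 116 and DLD1 cancer lines and non-tumorigenic HEK-293T cells. Cells were exposed to test compound for 72 h. Compounds were dissolved in 1% DMSO and diluted with water before addition to the culture medium. Cisplatin reference was dissolved in water.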

[2] = tested on: thioredoxin reductase (TrRx); assay: Thioredoxin reductase activity in treated Caki-1 cells; type: cell-based, human; settings: 5 µM, 24 hour incubation
Procedure, shortened: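 Caki-1 cells were incubated with 5 µM test compound or 0.1% DMSO vehicle for 5, 12 and 24 h. Endogenous thioredoxin reductase activity was then assayed in soluble whole-cell lysates. Percent inhibition is relative to vehicle-treated cells at 24 h.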

plasmid (pBR322) DNA = settings: cited from earlier work
[3] = tested on: human renal Caki-1 cancer cell line; settings: read-out: IC50 Caki-1; cisplatin dissolved in H2O; ref [24]; cited from earlier work
[4] = tested on: non-tumorigenic human embryonic kidney cell lines HEK-293T; settings: read-out: IC50 HEK-293T; cisplatin dissolved in H2O; ref [24]; cited from earlier work

IC50 [1]	Compound	inhibition of thioredoxin reductase activity [2]	other results
5.2 ± 0.9 µM	[Ru(p-cymene)Cl2(μ-dppm)Au(IPr)]ClO4 [compound 13]	63%	–
35.6 ± 3.7 µM	[Ru(p-cymene)Cl2(η^1-dppm)] [compound 9]	44%	interaction with plasmid DNA (plasmid (pBR322) DNA; ref [31]): weakly reduced supercoiling in plasmid DNA
27.1 ± 2 µM	CC(C)c1cccc(C(C)C)c1-n1ccn(-c2c(C(C)C)cccc2C(C)C)[c]1=[Au][Cl] [compound 1, [(IPr)AuCl]]	17%	–

More lines, now with the values behind:

Compound	IC50 [1]	inhibition of thioredoxin reductase activity [2]	other results
[Ru(p-cymene)Cl2(μ-dppm)AuCl] [compound 7]	–	–	interaction with plasmid (pBR322) DNA (plasmid (pBR322) DNA; previously described compounds, ref [26]): lack of interaction
N.N.[Cl][Pt][Cl] [cisplatin]	–	–	IC50 [3]: 29 ± 4.11 µM; IC50 [4]: 3.27 ± 0.13 µM

From paper PMC4861071 (Chemical communications (Cambridge, England), 2016)
